# High-throughput results from PubChem BioAssay.
# H69AR growth 86K = proliferation blockers of H69AR lung cancer cells, primary screen, cell-based, human, 86K library; H69AR lung tumor viability, ATP luminescence, 72 h; hits give low values; viability, % at 10 µM; 85,000 tested, 6% active;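 active = viability at or below 40%; inactive = viability above 40%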;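 note: multidrug resistant small cell line overexpressing MRP-1 efflux transporter; 100% = mean luminescence of untreated control wells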
# Pyk2 oligo antag = antagonists of Pyk2 self-association, primary screen, Q293 cells, FERM NanoBiT luminescence, HTS; Protein-tyrosine kinase 2-beta (Homo sapiens), Q14289; hits give low values; z-score (the deposit names both 25 µM and 10 µM); 99,000 tested, 0.83% active; AID 1347419, 2020;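 active = Z-score of -3 or lower, scaled per plate to the spread of control and sample wells; inactive = z-score above -3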;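 note: negative z-score means lost luminescence so less FERM oligomerization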
# Target sequence (Q14289 whole entry, looked up): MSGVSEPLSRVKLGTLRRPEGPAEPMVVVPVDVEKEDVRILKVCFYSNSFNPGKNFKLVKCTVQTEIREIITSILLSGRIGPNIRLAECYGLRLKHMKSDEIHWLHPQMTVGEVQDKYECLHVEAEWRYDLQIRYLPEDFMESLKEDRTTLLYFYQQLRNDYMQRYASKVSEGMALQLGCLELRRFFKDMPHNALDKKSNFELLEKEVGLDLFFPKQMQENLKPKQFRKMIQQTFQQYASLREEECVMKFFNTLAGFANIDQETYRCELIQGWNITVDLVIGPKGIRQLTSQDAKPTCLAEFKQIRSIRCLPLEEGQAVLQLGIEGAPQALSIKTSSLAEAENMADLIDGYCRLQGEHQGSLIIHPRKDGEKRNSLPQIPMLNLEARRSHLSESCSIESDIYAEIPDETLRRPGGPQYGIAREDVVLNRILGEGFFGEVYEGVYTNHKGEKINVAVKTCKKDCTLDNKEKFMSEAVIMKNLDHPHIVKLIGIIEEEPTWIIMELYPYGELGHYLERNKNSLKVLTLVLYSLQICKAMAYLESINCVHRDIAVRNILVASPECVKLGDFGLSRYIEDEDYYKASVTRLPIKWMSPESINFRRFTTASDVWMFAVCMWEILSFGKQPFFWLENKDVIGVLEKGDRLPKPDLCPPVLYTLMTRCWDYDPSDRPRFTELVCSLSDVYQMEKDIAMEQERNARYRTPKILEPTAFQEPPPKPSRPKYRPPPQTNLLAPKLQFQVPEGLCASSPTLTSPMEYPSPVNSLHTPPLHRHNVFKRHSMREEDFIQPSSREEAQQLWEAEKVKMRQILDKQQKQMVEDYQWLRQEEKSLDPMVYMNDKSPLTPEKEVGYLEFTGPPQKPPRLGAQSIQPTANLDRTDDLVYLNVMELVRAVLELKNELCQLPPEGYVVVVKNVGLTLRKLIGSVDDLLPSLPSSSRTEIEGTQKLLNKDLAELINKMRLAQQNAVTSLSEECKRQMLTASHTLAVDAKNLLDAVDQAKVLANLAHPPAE
# Jurkat viability = cytotoxicity toward Jurkat T cells, primary screen, cytotoxicity control, cell-based, Jurkat E6.1, 60K MLSMR library. Jurkat E6.1 viability, ATP luminescence, 48 h. inhibition, % at 4 µM. 56,000 tested, 1.2% active;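 active = inhibition above the mean inhibition of all tested compounds plus 3 SD, cut at about 28% in these data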
# HUVEC prolif 384 = inhibitors of HUVEC proliferation, primary screen, cell-based, 384-well. CellTiter-Glo luminescence, 72 h; hits give low values. viability, % at 10 µM (by protocol). 86,000 tested, 1.1% active. AID 648, 2007;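 active = viability at or below 30%; inactive = viability above 30%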;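 note: 100% = median luminescence of DMSO-only cell control wells on each plate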
# Fibroblast inh = antiproliferative effect on LL 47 fibroblasts – human, LL 47 cells, CellTiter-Glo luminescence, primary screen; LL 47 human lung fibroblast viability, ATP luminescence; hits give low values; viability, % at 10 µM; 85,000 tested, 1.1% active; AID 719, 2007;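 active = viability at or below 50% in the single dose screen; inactive = viability above 50%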;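 note: compound exposure lasted 72 h before the ATP readout; 100% = median luminescence of untreated cell-only wells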
#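 Test system: LL 47 human lung fibroblasts / Incubation: 72 h compound exposure at 37 °C after overnight plating / Technique: luminescent ATP detection, CellTiter-Glo / Compound dosing: 0.1% DMSO in all compound wells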
# cytoskel mod = modifiers of F-actin cytoskeleton organization, primary screen, imaging, HUVEC, phalloidin staining, high-content imaging; HUVEC TNFa F-actin phalloidin imaging; inhibition, % at 2 µM; 91,000 tested, 0.18% active; AID 836, 2007;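 active = inhibition above the batch mean plus 3 SD and confirmed as a hit by visual image inspection, cut at about 30% in these data, passing the limit was not always enough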
# * = called active by the depositor; nt = no result shown. Shown are actives, neighbours in structure and some others; about 6% of the full set was active somewhere.
SMILES,H69AR growth 86K,Pyk2 oligo antag,Jurkat viability,HUVEC prolif 384,Fibroblast inh,cytoskel mod
Cc1ccc(-c2nnc3ccc(SCC(=O)Nc4cc(C)on4)nn23)cc1,70.0,0.25,-2.5,100.0,98.5,65.8*
Clc1ccsc1-c1csc(-c2cccnc2)n1,17.1*,-0.86,nt,37.7,74.8,nt
CC1CC(N(C(=O)c2ccccc2Cl)c2ccccc2)c2ccccc2N1 (centres undefined),nt,-3.65*,nt,nt,nt,3.4
CCOC(=O)NC1(NCC(C)C)Oc2ccccc2O1,nt,0.63,nt,nt,nt,-45.9
CCOc1cc(C(=S)N2CCCC2)ccc1OCC(=O)Nc1c(C)cc(C)cc1C,nt,-0.7,nt,nt,nt,nt
Cc1ccc(-c2nnc(N3CCCCC3)c3ccccc23)cc1S(=O)(=O)NCC1CCCO1 (centres undefined),75.3,-1.2,nt,69.1,88.9,3.6
CCC(=O)NCCc1nc2ccccc2n1Cc1ccc(C)cc1,91.8,1.59,nt,104.8,93.0,14.6
COc1cccc(Nc2nc(N)nc(-c3oc4ccccc4c3C)n2)c1,17.4*,-1.27,nt,38.3,64.7,-24.1
O=C(C1c2ccccc2Oc2ccccc21)N1CCN(c2ccc(Cl)cc2)CC1,39.1*,-0.86,nt,81.6,87.1,0.2
Cc1sc2nc(SCC(=O)c3cccs3)n(Cc3ccco3)c(=O)c2c1C,58.7,-0.4,-7.2,23.8*,83.7,-19.1
O=C(CSc1nc(-c2ccccc2)c(-c2ccccc2)[nH]1)N1CCN(S(=O)(=O)c2ccccc2)CC1,54.4,-1.31,nt,77.6,108.2,-1.7
CCN(CC)S(=O)(=O)c1ccc2c(c1)C(=NO)c1cc(S(=O)(=O)N(CC)CC)ccc1-2,2.6*,-3.01*,nt,4.3*,37.9*,-23.0
COc1ccccc1-c1c(C)nn2c(N3CCC(C(N)=O)CC3)cc(C)nc12,82.7,nt,nt,100.7,97.6,9.3
C=CCN(C(=O)CCC(=O)O)C1CC(=O)N(c2ccc(OCCC)cc2)C1=O (centres undefined),94.0,0.55,nt,95.7,98.9,nt
CCCN1C(=O)C(O)(CC(=O)c2ccc3c(c2)OCCO3)c2ccccc21 (centres undefined),17.4*,0.62,0.3,95.9,95.4,nt
COc1cc2c(cc1OC)CN(C(=O)c1cc3ccccc3oc1=O)CC2,23.6*,-0.43,60.0*,63.9,nt,-9.6
Cc1ccc(/C=N/N2CCN(Cc3ccc(Cl)cc3)CC2)o1,89.1,0.16,nt,86.1,102.6,-5.0
Cc1cccc(-n2c(SCC(=O)Nc3ccc4c(c3)OCO4)nnc2-c2ccoc2C)c1,9.2*,-2.6,-2.1,48.5,59.2,11.2
N#Cc1c(-c2ccccc2)cc(-c2ccccc2)nc1SCc1nnc(-c2ccccc2)o1,nt,0.39,nt,nt,nt,4.9
COc1ccc(C(=O)N/C(N)=N/c2nc3ccccc3o2)cc1,18.8*,2.24,nt,85.5,97.4,0.9
Oc1ccc(-c2nnc(SCC3CCCCC3)o2)cc1,34.6*,-1.8,21.4,86.7,102.3,-15.5
CCc1ccc(-c2nc(CN3CCCC(C(=O)NCCc4ccc(OC)c(OC)c4)C3)c(C)o2)cc1 (centres undefined),37.3*,-0.97,3.0,60.2,78.4,nt
COc1ccc2nc3oc(C(=O)NC4CCN(Cc5ccccc5)CC4)cc3cc2c1,75.4,-1.04,-2.8,88.8,75.8,-6.3
COc1cc(/C=C(\C#N)c2nc3ccccc3[nH]2)c([N+](=O)[O-])cc1OCc1ccccc1,nt,-1.37,nt,nt,nt,-12.1
Cc1nc2ncnn2c(N2CCN(C(=O)Cc3cccs3)CC2)c1C,100.7,0.34,nt,110.9,101.5,14.5
SMILES,H69AR growth 86K,Pyk2 oligo antag,Jurkat viability,HUVEC prolif 384,Fibroblast inh,cytoskel mod
C=CCC(Nc1ccccc1)C12C=CC(O1)C(C(=O)OC)=C2C(=O)OC (centres undefined),1.0*,-1.15,nt,45.4,3.1*,-10.3
CC(=O)c1ccc(Nc2nc(NCCO)nc(OC(C(F)(F)F)C(F)(F)F)n2)cc1,58.2,-3.27*,nt,62.4,103.5,-5.2
Nn1c(SCC(=O)N2CCN(S(=O)(=O)c3ccc(Cl)cc3)CC2)nnc1-c1cccs1,76.9,0.66,nt,87.9,95.7,nt
O=S1(=O)Nc2c(ccc3cccnc23)-c2ccccc21,nt,-0.95,67.2*,nt,nt,nt
COc1ccc2[nH]c3nc(SC(C)C)nnc3c2c1,91.7,0.37,6.1,93.3,119.4,-10.4
CCOc1ccc(/C=C/[N+](=O)[O-])c2ccccc12,nt,0.5,nt,nt,nt,3.8
Cc1ccc(NC(=O)CCc2c(C)nc3ncnn3c2C)nc1,74.1,0.43,-8.4,89.3,98.0,-13.2
CC(=C\C(=O)O)/C(=C/c1ccccc1)C(=O)O,nt,0.56,nt,nt,nt,15.7
CC1=CC(=O)C=C(C)C1=NOS(=O)(=O)c1ccccc1,0.7*,2.38,nt,1.1*,1.4*,-2.1
Cc1ccnc(NC(=O)c2c(O)c3ccccc3n(C)c2=O)c1,5.7*,nt,5.9,130.8,76.0,nt
CCNc1nc(NC(C)C)nc(N(C#N)CCOc2ccccc2)n1,27.4*,-2.1,nt,92.7,87.7,6.5
Cc1cc(Nc2nc3ccccc3nc2Cl)n(-c2ccccc2)n1,35.9*,0.45,nt,47.0,78.4,-4.9
O=C(O)C1CC(=O)N(c2ccc(OCc3ccccc3)cc2)C1 (centres undefined),101.5,2.2,nt,98.4,113.5,12.9
COc1cnn(-c2ccccc2)c(=O)c1N(C)C,88.2,0.72,1.0,82.7,91.7,-3.8
C=CCn1c(SCc2c(C)noc2C)nc2sc3c(c2c1=O)CCCCC3,55.2,-1.25,6.3,36.0,70.4,9.9
O=C(c1cc2ccccc2oc1=O)N1CCN(Cc2ccc3c(c2)OCO3)CC1,91.6,0.26,-3.1,101.9,107.2,9.9
CCCn1c(C)cc(C(=O)CSc2nnc3n(CCC)c(=O)c4ccccc4n23)c1C,98.6,nt,-3.2,97.3,103.2,nt
CCCN(CCC)CCNC(=O)C1CCN(Cc2nc(-c3ccc(Cl)cc3)oc2C)CC1,59.0,0.82,2.3,9.9*,36.5*,20.8
C=CCn1c(SCc2c(C)noc2C)nc2sc3c(c2c1=O)CCCC3,28.0*,0.52,nt,54.8,88.5,-12.9
CCOC(=O)c1ccc2c(c1)nc(SCC(=O)c1cc3ccccc3o1)n2CC,58.6,0.15,nt,90.5,90.6,0.1
CCOC(=O)C1=C(Cn2cnc3ccccc32)NC(=O)NC1c1ccc(OC)cc1 (centres undefined),105.4,-0.74,nt,100.1,98.7,5.1
COc1ccc(S(=O)(=O)Cc2ccccc2)cc1N,36.9*,0.05,-6.5,91.2,95.1,nt
COc1cc(C)c(C(C)C)cc1S(=O)(=O)N1CCN(C)CC1,87.4,0.87,-3.1,90.8,95.7,10.3
O=[N+]([O-])c1cnccc1Nc1cccc(F)c1,86.3,-0.48,nt,85.7,92.6,9.6
COc1ccc(CCNC(=O)C2CCCN(Cc3nc(-c4ccccc4C)oc3C)C2)cc1OC (centres undefined),72.0,-0.08,-4.9,80.0,95.4,nt
CCOC(=O)c1[nH]c(C)c(C(=O)C(C)C)c1C,97.9,1.35,nt,98.9,95.2,6.6
